The values below come from ChEMBL document CHEMBL4350999, “Enhanced tumor retention of NTSR1-targeted agents by employing a hydrophilic cysteine cathepsin inhibitor” (Eur J Med Chem, 2019).

By logD is commonly meant lipophilicity at a set pH, counting ionised and neutral species.

Data set [1] can be described thus: Ratio of drug uptake in SCID mouse xenograted with human HT-29 cells assessed as tumour retention to drug uptake in muscle of SCID mouse xenografted with human HT-29 cells measured after 24 hrs using 177Lu labelled compound. The data set is classed as ADME, tissue-based, Tumor/Muscle. The essentials:
(§1)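 Female SCID mice (5 weeks old) received s.c. flank HT-29 cells (5 × 10^6 in Matrigel). At ~80 mm3, two weeks later, mice were randomized and given 10 μCi (0.37 MBq) of purified 177Lu conjugate i.v. by tail vein. Mice were killed at 4, 24 or 72 h. Tissues were weighed and gamma counted as %ID/g, mean ± SD, n = 5. Tumor-to-tissue ratios were calculated.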
For orientation: A xenograft is tissue or cells of one species grown in another, often human tumour cells in immunodeficient mice.

Data set [2] is described as follows: Ratio of drug uptake in SCID mouse xenograted with human HT-29 cells assessed as tumour retention to drug uptake in spleen of SCID mouse xenografted with human HT-29 cells measured after 24 hrs using 177Lu labelled compound. It counts as ADME, tissue-based, Tumor/Spleen. The essentials: as §1
Data set [3] can be described thus: Drug uptake in bone of SCID mouse xenografted with human HT-29 cells at 0.37 MBq/mouse, iv measured at 72 hrs using 177Lu labelled compound by gamma counter analysis. The data set is classed as ADME, organism-based, Bone element. The following applies: in vivo. The method in brief:
(§2)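 Female SCID mice (5 weeks) bore s.c. flank xenografts of HT-29 cells (5 × 10^6 in Matrigel), used at about 80 mm3 (two weeks) and randomized. Each mouse received 10 μCi (0.37 MBq) of HPLC-purified 177Lu-conjugate via tail vein. Tissues were excised, weighed and gamma-counted, expressed as %ID/g; mean ± SD, n = 5.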

Data set [4] is described as follows: Drug uptake in pancreas of SCID mouse xenografted with human HT-29 cells at 0.37 MBq/mouse, iv measured at 24 hrs using 177Lu labelled compound by gamma counter analysis. The data set is classed as ADME, organism-based. The following applies: in vivo. The method in brief: as §2
A short description of data set [5]: Drug uptake in stomach of SCID mouse xenografted with human HT-29 cells at 0.37 MBq/mouse, iv measured at 72 hrs using 177Lu labelled compound by gamma counter analysis. It counts as ADME, organism-based. The note with it: in vivo. The essentials: as §1
A short description of data set [6]: Drug uptake in membrane of human HT-29 cells measured after 240 mins using 177Lu labelled compound by gamma counter method relative to control. It counts as ADME, cell-based. The following applies: ht-29, 4 h. The essentials:
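HT-29 cells (~1 × 10^6 in 1 mL medium) were incubated with 177Lu-conjugate (100,000 cpm) at 37 °C and sampled at 15–240 min. After medium washes, surface-bound activity was stripped with pH 2.8 glycine-HCl/NaCl buffer, and the internalized fraction was taken from the 1% SDS lysate. Fractions were gamma-counted as % of total added activity; mean ± SD, n = 3.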

Data set [7] can be described thus: Drug uptake in heart of SCID mouse xenografted with human HT-29 cells at 0.37 MBq/mouse, iv measured at 72 hrs using 177Lu labelled compound by gamma counter analysis. The data set is classed as ADME, organism-based. The following applies: in vivo. The method in brief: as §2
A short description of data set [8]: Drug uptake in stomach of SCID mouse xenografted with human HT-29 cells at 0.37 MBq/mouse, iv measured at 24 hrs using 177Lu labelled compound by gamma counter analysis. The data set is classed as ADME, organism-based. The following applies: in vivo. The method in brief:
as §1

Data set [9] can be described thus: Octanol-PBS buffer distribution coefficient, log D of 177Lu labelled compound at pH 7.4 by radiometric analysis. It counts as physicochemical. The method in brief:
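177Lu conjugate partitioned between 1-octanol and PBS pH 7.4. 100 μL aliquots from each layer were gamma counted, and LogD7.4 was calculated from the counts.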

Data set [10] can be described thus: Drug uptake in spleen of SCID mouse xenografted with human HT-29 cells at 0.37 MBq/mouse, iv measured at 72 hrs using 177Lu labelled compound by gamma counter analysis. It counts as ADME, organism-based. The following applies: in vivo. The essentials: as §1
Data set [11] in a line: Drug internalization in human HT-29 cells assessed as efflux percentage measured at 24 hrs using 177Lu labelled compound by gamma counter method relative to control. It counts as ADME, cell-based. The note with it: ht-29, 24 h. The essentials: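 HT-29 cells (~1 × 10^6) loaded 2 h at 37 °C with 177Lu conjugate (100,000 cpm), washed, then given fresh medium. Medium collected and replaced at 1, 2, 4, 8, 24 h and gamma-counted; cells lysed in 10% SDS at 24 h. Efflux expressed as % of total internalized activity (effluxed + cell-retained); n = 3.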

A short description of data set [12]: Drug uptake in muscle of SCID mouse xenografted with human HT-29 cells at 0.37 MBq/mouse, iv measured at 4 hrs using 177Lu labelled compound by gamma counter analysis. It counts as ADME, organism-based, Muscle tissue. The note with it: in vivo. The essentials: as §2
A short description of data set [13]: Drug excretion in SCID mouse xenografted with human HT-29 cells at 0.37 MBq/mouse, iv measured at 24 hrs using 177Lu labelled compound by gamma counter analysis. The following applies: in vivo. The data set is classed as ADME, organism-based. The essentials:
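Female SCID mice bearing s.c. flank HT-29 xenografts (5 × 10^6 cells in Matrigel, ~80 mm3). Given 10 μCi (0.37 MBq) 177Lu conjugate i.v. by tail vein; groups sacrificed at 4, 24, 72 h. Tissues weighed and gamma-counted as %ID/g, excretion as %ID; n = 5, mean ± SD. Blocking arms: colchicine 1 mg/kg i.p. beforehand, or D-lysine 40 mg/kg co-injected.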

Data set [14] in a line: Drug uptake in heart of SCID mouse xenografted with human HT-29 cells at 0.37 MBq/mouse, iv measured at 4 hrs using 177Lu labelled compound by gamma counter analysis. The note with it: in vivo. The data set is classed as ADME, organism-based. The method in brief: as §2
A short description of data set [15]: Drug uptake in small intestine of SCID mouse xenografted with human HT-29 cells at 0.37 MBq/mouse, iv measured at 4 hrs using 177Lu labelled compound by gamma counter analysis. It counts as ADME, organism-based. The following applies: in vivo. The method in brief: as §2
Data set [16] can be described thus: Drug uptake in liver of SCID mouse xenografted with human HT-29 cells at 0.37 MBq/mouse, iv measured at 24 hrs using 177Lu labelled compound by gamma counter analysis. It counts as ADME, organism-based. The following applies: in vivo. The method in brief: as §2
Data set [17] in a line: Drug uptake in kidney of SCID mouse xenografted with human HT-29 cells at 0.37 MBq/mouse, iv measured at 24 hrs using 177Lu labelled compound by gamma counter analysis. The note with it: in vivo. It counts as ADME, organism-based. The method in brief:
as §2

Data set [18] in a line: Drug uptake in spleen of SCID mouse xenografted with human HT-29 cells at 0.37 MBq/mouse, iv measured at 24 hrs using 177Lu labelled compound by gamma counter analysis. The data set is classed as ADME, organism-based. The following applies: in vivo. The essentials: as §1
Data set [19] can be described thus: Drug uptake in liver of SCID mouse xenografted with human HT-29 cells at 0.37 MBq/mouse, iv measured at 4 hrs using 177Lu labelled compound by gamma counter analysis. The data set is classed as ADME, organism-based. The following applies: in vivo. The essentials:
as §2

Data set [20] concerns the target Cathepsin B (Homo sapiens, UniProt P07858). Put plainly: Binding affinity to cathepsin B in human HT-29 cells assessed as intracellular adduct formation at 0.74 MBq incubated for 4 hrs using 177Lu labelled compound by SDS-PAGE analysis. The data set is classed as cell-based. More on the design: dose or concentration left out as unconfirmed. The essentials:
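HT-29 cells (1 × 10^6/well) incubated 4 h at 37 °C with 177Lu conjugate (20 μCi, 0.74 MBq) in 1 mL medium, with or without E-64 (10 μM) or NTSR1 peptide N1 (20 μM). Cells washed and refed; at set times cells pooled, RIPA-lysed with protease inhibitor. Lysates heated 85 °C 2 min, run on 16% tris-glycine SDS-PAGE, and phosphor autoradiography taken after 72 h exposure.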

Data set [21] in a line: Drug uptake in bone of SCID mouse xenografted with human HT-29 cells at 0.37 MBq/mouse, iv measured at 4 hrs using 177Lu labelled compound by gamma counter analysis. It counts as ADME, organism-based, Bone element. The following applies: in vivo. The essentials: as §2
A short description of data set [22]: Drug uptake in large intestine of SCID mouse xenografted with human HT-29 cells at 0.37 MBq/mouse, iv measured at 4 hrs using 177Lu labelled compound by gamma counter analysis. The data set is classed as ADME, organism-based. The following applies: in vivo. The essentials: as §2
The nature of data set [23]: Drug uptake in stomach of SCID mouse xenografted with human HT-29 cells at 0.37 MBq/mouse, iv measured at 4 hrs using 177Lu labelled compound by gamma counter analysis. It counts as ADME, organism-based. The following applies: in vivo. The essentials: as §1

Structures are written as SMILES. Activity calls are given as the source filed them. No cut-off for these calls is given here.

For the molecule `Cc1cc(O)cc(C)c1C[C@H](NC(=O)[C@@H]1CCCN1C(=O)[C@H](CCCNC(=N)N)NC(=O)[C@H](CCCNC(=N)N)N(C)C(=O)[C@@H]1CCCN1C(=O)[C@H](CCCCN)NC(=O)[C@@H](CO)NC(=O)[C@@H](CO)NC(=O)[C@@H](CO)NC(=O)[C@H](Cc1cn(CCNC(=O)[C@H](CCCNC(=N)N)NC(=O)[C@H](CC(C)C)NC(=O)C2OC2C(=O)O)nn1)NC(=O)CN1CCN(CC(=O)O)CCN(CC(=O)O)CCN(CC(=O)O)CC1)C(=O)N[C@H](C(=O)N[C@@H](CC(C)C)C(=O)O)C(C)(C)C` (stereo partly drawn), the results for the Ratio in [1] and in data set [2] were 137 and 4, respectively. The Drug uptake in data set [3] is 0.6 % ID/g; in [4], 0.18 % ID/g; in [5], 0.21 % ID/g; in data set [6], “Not Active”; in data set [7], 0.04 % ID/g; in [8], 0.33 % ID/g. The Drug uptake in data set [10] was 1.9 % ID/g; in data set [11] it was 50%; in data set [12], 0.09 % ID/g; in [14], 0.14 % ID/g; in data set [15], 3.5 % ID/g; in [16] it was 0.73 % ID/g. In addition, the Drug uptake in [17] stood at 80 % ID/g; in [18], 1.7 % ID/g; in data set [19] it was 0.78 % ID/g; in data set [21], 0.8 % ID/g; in data set [22] it was 1.2 % ID/g; in data set [23] it was 0.34 % ID/g. In data set [9], the logD is -3.78. In data set [13], this molecule returned a Drug excretion of 69 %ID. The result in [20] was Active.
